Test results taken from ChEMBL document CHEMBL1159342, “Nitric oxide inhibitory isopimarane-type diterpenes from Orthosiphon stamineus of Indonesia” (J Nat Prod, 2003).

Test system: J774.1
Assay: Inhibition of LPS-induced NO production in mouse J774.1 cells after 24 hrs
Assay type: functional, cell-based
Details: J774.1, 24 h
Outline: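 Cells harvested with trypsin, seeded at 1 × 10^5 cells/well, adhered 2 h at 37 °C under 5% CO2. Medium then replaced with fresh medium containing LPS (10 µg/mL) plus test compounds at indicated concentrations, 24 h. Nitrite in supernatant measured with Griess reagent (10 min, room temperature), absorbance 550 nm. Quantified against NaNO2 standard curve in medium, medium-only blank subtracted.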

SMILES	IC50
C[C@@H]1C[C@H]2[C@@H]3CCC4=CC(=O)C=C[C@]4(C)[C@@]3(F)[C@@H](O)C[C@]2(C)[C@@]1(O)C(=O)CO [DEXAMETHASONE]	170 µM
C=C[C@@]1(C)C[C@@H](OC(=O)c2ccccc2)[C@H]2[C@](O)(C1=O)[C@H](OC(C)=O)C[C@H]1C(C)(C)[C@H](O)[C@H](OC(C)=O)[C@H](OC(=O)c3ccccc3)[C@@]12C [ORTHOSIPHOL A]	11.5 µM
C=C[C@@]1(C)C[C@@H](OC(=O)c2ccccc2)[C@H]2[C@](O)(C1=O)[C@H](OC(C)=O)C[C@H]1C(C)(C)[C@H](OC(C)=O)[C@H](O)[C@H](OC(=O)c3ccccc3)[C@@]12C [ORTHOSIPHOL B]	20.5 µM
C=C[C@@]1(C)C[C@@H](OC(=O)c2ccccc2)[C@@H]2[C@@]3(C)C=C(OC(C)=O)C(=O)C(C)(C)[C@@H]3C[C@@H](OC(C)=O)[C@@]2(O)C1=O [ORTHOSIPHOL D]	14.4 µM
C=C[C@@]1(C)C[C@@H](OC(=O)c2ccccc2)[C@H]2[C@](O)(C1=O)[C@H](O)C[C@H]1C(C)(C)[C@H](OC(C)=O)[C@H](OC(C)=O)[C@H](OC(=O)c3ccccc3)[C@@]12C [ORTHOSIPHOL F]	34.5 µM
C=C[C@@]1(C)C[C@@H](O)[C@H]2[C@](O)(C1=O)[C@H](O)C[C@H]1C(C)(C)[C@H](OC(C)=O)[C@H](OC(C)=O)[C@H](OC(=O)c3ccccc3)[C@@]12C [ORTHOSIPHOL G]	145 µM
C=C[C@@]1(C)CC(=O)[C@H]2[C@](O)(C1=O)[C@H](O)C[C@H]1C(C)(C)[C@H](OC(C)=O)[C@H](OC(C)=O)[C@H](OC(=O)c3ccccc3)[C@@]12C [ORTHOSIPHOL I]	102 µM
C=C[C@@]1(C)CC(=O)[C@H]2[C@](O)(C1=O)[C@H](OC(C)=O)C[C@H]1C(C)(C)[C@H](OC(C)=O)[C@H](OC(C)=O)[C@H](OC(=O)c3ccccc3)[C@@]12C [ORTHOSIPHOL J]	66.3 µM
C=C[C@@]1(C)C[C@@H](O)[C@H]2[C@](O)(C1=O)[C@H](OC(C)=O)C[C@H]1C(C)(C)[C@H](OC(=O)c3ccccc3)[C@H](OC(C)=O)[C@H](OC(=O)c3ccccc3)[C@@]12C [ORTHOSIPHOL O]	27.7 µM
C=C[C@]1(C)C(=O)[C@]2(O)[C@H](OC(C)=O)C[C@H]3C(C)(C)[C@H](OC(C)=O)[C@H](O)[C@H](OC(=O)c4ccccc4)[C@]3(C)[C@H]2[C@H](OC(=O)c2ccccc2)[C@H]1O [ORTHOSIPHOL R]	35.7 µM
C=C[C@@]1(C)C[C@@H](OC(=O)c2ccccc2)[C@H]2[C@](O)(C1=O)[C@H](O)C[C@H]1C(C)(C)[C@H](O)[C@H](OC(C)=O)[C@H](OC(=O)c3ccccc3)[C@@]12C [ORTHOSIPHOL T]	35.9 µM
C=C[C@@]1(C)C[C@@H](O)[C@H]2[C@](O)(C1=O)[C@H](OC(C)=O)C[C@H]1C(C)(C)[C@H](OC(C)=O)[C@H](OC(C)=O)[C@H](OC(=O)c3ccccc3)[C@@]12C [ORTHOSIPHOL U]	59.7 µM
C=C[C@@]1(C)C[C@@H](O)[C@H]2[C@](O)(C1=O)[C@H](OC(C)=O)C[C@H]1C(C)(C)[C@H](OC(C)=O)[C@H](O)[C@H](OC(=O)c3ccccc3)[C@@]12C [ORTHOSIPHOL V]	54.5 µM
C=C[C@@]1(C)C[C@@H](O)[C@H]2[C@](O)(C1=O)[C@H](OC(C)=O)C[C@H]1C(C)(C)[C@H](O)[C@H](OC(C)=O)[C@H](OC(=O)c3ccccc3)[C@@]12C [ORTHOSIPHOL W]	57.6 µM
C=C[C@@]1(C)C[C@@H](O)[C@H]2[C@](O)(C1=O)[C@H](O)C[C@H]1C(C)(C)[C@H](OC(=O)c3ccccc3)[C@H](OC(C)=O)[C@H](OC(=O)c3ccccc3)[C@@]12C [ORTHOSIPHOL X]	6.4 µM
C=C[C@@]1(C)C[C@@H](O)[C@@H]2[C@@]3(C)C=C(OC(C)=O)C(=O)C(C)(C)[C@@H]3C[C@@H](OC(C)=O)[C@@]2(O)C1=O [ORTHOSIPHOL Y]	37.9 µM
C=C[C@@]1(C)CC(=O)[C@H]2[C@](O)(C1=O)[C@H](OC(C)=O)C[C@H]1C(C)(C)[C@H](OC(=O)c3ccccc3)[C@H](OC(C)=O)[C@H](OC(=O)c3ccccc3)[C@@]12C [ORTHOSIPHONONE A]	32.1 µM
C=C[C@@]1(C)C[C@@H](OC(=O)c2ccccc2)[C@@H]2[C@@](C)(CC(=O)O)[C@H](C(C)(C)C(=O)OC)C[C@@H](OC(C)=O)[C@@]2(O)C1=O [SECOORTHOSIPHOL B]	127 µM
CNC(=N)NCCC[C@H](N)C(=O)O [TILARGININE]	26 µM
